Activity calls are given as the source filed them. The calls are words filed in the database; no cut-off is given here.
Tests used:
Escherichia coli [1] = test: Antibacterial activity against Escherichia coli BL21(DE3) incubated for 12 hrs by UV-Vis spectrophotometric analysis; assay type: functional, organism-based
Outline: (§1)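 E. coli grown in LB medium with the prodrug added, alone or together with 50 µM Na2S (H2S source) or 5 mM L-Cys. Cultures were incubated for 12 h, at 37 °C where stated, and growth was read as OD600 per sample. Controls: Na2S or L-Cys alone, and 30 nM NBD-SH by-product.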

Escherichia coli [2] = test: Antibacterial activity against Escherichia coli BL21(DE3) at lower concentration incubated for 12 hrs by UV-Vis spectrophotometric analysis; assay type: functional, organism-based; outline: as §1
[3] = Solubility of compound in 20 mM PBS buffer at pH 7.4 in presence of Na2S by UV-Vis spectrophotometric analysis; assay type: physicochemical
[4] = Prodrug activation in pH 7.4 PBS buffer assessed as ciprofloxacin formation by measuring increase in fluorescence at 5 uM in presence of Na2S at 415 nanometer by fluorescence assay relative to control; details: pH 7.4, 5 µM
Outline: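 Prodrug at 5 µM mixed with Na2S (100 µM) in PBS; fluorescence spectra recorded over time, excitation 280 nm. Emission at 415 nm plotted against time and fitted to give k_obs. Repeated at several Na2S concentrations; slope of k_obs versus [Na2S] gives k2.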

[5] = Prodrug activation in pH 7.4 PBS buffer assessed as formation of ciprofloxacin by measuring reaction rate constant at 5 uM in presence of Na2S by fluorescence assay; details: pH 7.4, 5 µM
Outline: (§2)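 Fluorescence spectra over time of 5 µM prodrug with 100 µM Na2S in PBS, excitation 280 nm; emission at 415 nm versus time fitted to give kobs; kobs plotted against Na2S concentration, slope of linear fit gives k2.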

[6] = Prodrug activation in pH 7.4 PBS buffer at 5 uM incubated for 30 mins in presence of Cys by fluorescence assay; details: pH 7.4, 0.5 h
Outline: (§3)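 Fluorescence of prodrug checked in PBS after exposure to millimolar biothiols, 10 mM GSH or 5 mM Cys.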

[7] = Prodrug activation in pH 7.4 PBS buffer at 5 uM incubated for 30 mins in presence of GSH by fluorescence assay; details: pH 7.4, 0.5 h; outline: as §3
[8] = Prodrug activation in pH 7.4 PBS buffer at 5 uM incubated for 30 mins in presence of 50 to 200 uM H2O2 by fluorescence assay; details: pH 7.4, 0.5 h
Outline: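 Fluorescence of prodrug read in PBS after exposure to a range of H2O2 concentrations up to 200 µM.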

Escherichia coli [9] = test: Antibacterial activity against Escherichia coli BL21(DE3) at 30 nM incubated for 12 hrs by UV-Vis spectrophotometric analysis; assay type: functional, organism-based
Outline: (§4)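 E. coli cultured in LB medium with additions of 30 nM prodrug, 30 nM NBD-SH, 50 µM Na2S, 5 mM L-Cys, or combinations (Na2S or L-Cys plus 30 nM prodrug); incubated 12 h, then bacterial density read as OD600.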

Escherichia coli [10] = test: Antibacterial activity against Escherichia coli BL21(DE3) at 30 nM incubated for 12 hrs in presence of GSH by UV-Vis spectrophotometric analysis; assay type: functional, organism-based
Escherichia coli [11] = test: Antibacterial activity against Escherichia coli BL21(DE3) at 30 nM incubated for 12 hrs in presence of H2S by UV-Vis spectrophotometric analysis; assay type: functional, organism-based; outline: as §4
Escherichia coli [12] = test: Antibacterial activity against Escherichia coli BL21(DE3) at >0.2 uM incubated for 12 hrs by UV-Vis spectrophotometric analysis; assay type: functional, organism-based
Escherichia coli [13] = test: Antibacterial activity against Escherichia coli BL21(DE3) incubated for 12 hrs in presence of Na2S by UV-Vis spectrophotometric analysis; assay type: functional; outline: as §4
[14] = Prodrug activation in pH 7.4 PBS buffer assessed as absorption peak for ciprofloxacin formation at 10 uM in presence of Na2S by UV-Vis spectrophotometric analysis; details: pH 7.4, 10 µM
Outline: (§5)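 Absorption spectra recorded over time for 10 µM prodrug with 200 µM Na2S in 50 mM PBS, pH 7.4; bands followed at 350, 490 and new 530 nm; kinetics followed by intensity at 560 nm.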

[15] = Prodrug activation in pH 7.4 PBS buffer assessed as absorption peak for NBD fluorophore formation at 10 uM in presence of Na2S by UV-Vis spectrophotometric analysis; details: pH 7.4, 10 µM; outline: as §5
[16] = Prodrug activation in pH 7.4 PBS buffer assessed as ciprofloxacin formation by measuring increase in fluorescence at 5 uM in presence of Na2S at 415 nanometer by fluorescence assay; details: pH 7.4, 5 µM, TDE = time-dependent effect; outline: as §2
Escherichia coli [17] = test: Antibacterial activity against Escherichia coli BL21(DE3) incubated for 12 hrs in presence of L-Cys by UV-Vis spectrophotometric analysis; assay type: functional, organism-based; outline: as §4
[18] = Prodrug activation in pH 7.4 PBS buffer assessed as second order rate constant at 10 uM in presence of Na2S by UV-Vis spectrophotometric analysis; details: pH 7.4, 10 µM

| solubility [3] [µM] | fold change (FC) [4] | K [5] [M⁻¹ s⁻¹] | Drug metabolism [6] | Drug metabolism [7] | Drug metabolism [8] | MIC (Escherichia coli [13]) [µM] | Activity [14] [nm] | Activity [15] [nm] | Drug metabolism [16] | k2 [18] [M⁻¹ s⁻¹] | Structure (SMILES) | Activity (Escherichia coli [1]) | Activity (Escherichia coli [2]) | Activity (Escherichia coli [9]) | Activity (Escherichia coli [10]) | Activity (Escherichia coli [11]) | Activity (Escherichia coli [12]) | Activity (Escherichia coli [17]) |
| --- | --- | --- | --- | --- | --- | --- | --- | --- | --- | --- | --- | --- | --- | --- | --- | --- | --- | --- |
| – | – | – | – | – | – | – | – | – | – | – | O=[N+]([O-])c1ccc(S)c2nonc12 | inactive | inactive | – | – | – | – | – |
| 17 | 62 | 12 | Metabolite_Notdetected | Metabolite_Notdetected | Metabolite_Notdetected | 0.03 | 350 | 490 | Tde | 12.9 | O=C(O)c1cn(C2CC2)c2cc(N3CCN(c4ccc([N+](=O)[O-])c5nonc45)CC3)c(F)cc2c1=O | – | Active | inactive | inactive | Active | Active | Active |
